Measurements published in ChEMBL document CHEMBL3351343, “Synthesis and biological evaluation of novel sigma-1 receptor antagonists based on pyrimidine scaffold as agents for treating neuropathic pain” (J Med Chem, 2014).

Experiments:
[1] = Displacement of [3H]-DTG from sigma-2 receptor in Dunkin Hartley guinea pig brain membrane after 120 mins by liquid scintillation counting analysis in presence of (+)-SKF10047; design: species or system Cavia porcellus
Mus musculus [2] = assay: Antinociceptive activity in Kun Ming mouse pain model assessed as reduction in licking and biting time during phase-1 at 80 mg/kg, ip administered 15 mins prior to formalin challenge relative to vehicle-treated control; type: functional; conditions: route intraperitoneal
How it was run: (§1)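 Kun Ming mice (20 ± 2.0 g), 10–12 per group, given vehicle (30% PEG 400) or drug ip at 10 mL/kg 15 min before intraplantar formalin. Time spent licking or biting the injected paw scored at 0–5 min (phase I) and 15–45 min (phase II). Effect (%) = (LTV − LTD)/LTV × 100.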

Mus musculus [3] = assay: Antinociceptive activity in Kun Ming mouse pain model assessed as reduction in licking and biting time during phase-2 at 80 mg/kg, ip administered 15 mins prior to formalin challenge relative to vehicle-treated control; type: functional; conditions: route intraperitoneal; how it was run: as §1
Mus musculus [4] = assay: Antinociceptive activity in ip dosed Kun Ming mouse pain model assessed as reduction in licking and biting time during phase-2 administered 15 mins prior to formalin challenge relative to vehicle-treated control; type: functional; how it was run: as §1
Rattus norvegicus [5] = assay: Antineuropathic pain activity in po dosed Sprague-Dawley rat chronic constriction injury model assessed as inhibition of thermal hypersensitivity measured on day 15 relative to sham-treated control; type: functional
How it was run: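 Sprague-Dawley rats, sciatic nerve chronic constriction injury (four loose 4-0 silk ligatures, chloral hydrate anaesthesia); sham has nerve exposed without ligation. Model confirmed on day 14. Oral dosing in 0.5% methylcellulose, 10 mL/kg, twice daily on days 15–18. Read after first dose (day 15) and last dose (day 18). Von Frey withdrawal threshold and radiant-heat plantar withdrawal latency (30 s cutoff), each paw sampled four times and averaged; 10 rats/group.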

Mus musculus [6] = assay: Toxicity in Kun Ming mouse at 20 to 80 mg/kg, ip measured after 30 to 120 mins by rotarod test; type: organism-based; design: route intraperitoneal; conditions: in vivo
How it was run: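 Rotarod test in Kun Ming mice pretrained to stay 300 s at 10 rpm. Latency to fall from drum turning at 10 rpm measured 30, 60, 90 and 120 min after ip dosing; 8–10 mice per group.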

Rattus norvegicus [7] = assay: Cmax in Sprague-Dawley rat at 16 mg/kg, iv by HPLC/MS/MS analysis; type: ADME, organism-based; design: dose 16 mg/kg, route intravenous; conditions: in vivo
How it was run: (§2)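 Sprague-Dawley rats (250 ± 5.0 g), n = 8/group, dosed iv via lateral tail vein at 16 mg/kg in 100% saline or by oral gavage at 320 mg/kg as suspension in 0.5% methylcellulose. Serial tail-vein blood into heparinized tubes at 30 min, 1, 2, 3, 4, 5, 6, 7 and 24 h. Plasma treated by acetonitrile protein precipitation, then HPLC/MS on C18 column, 40 °C.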

Rattus norvegicus [8] = assay: Cmax in Sprague-Dawley rat at 320 mg/kg, po by HPLC/MS/MS analysis; type: ADME, organism-based; design: dose 320 mg/kg, route oral; conditions: in vivo; how it was run: as §2
[9] = AUC (0 to 24 hrs) in Sprague-Dawley rat at 320 mg/kg, po by HPLC/MS/MS analysis; type: ADME, organism-based; design: time < 24 hr, dose 320 mg/kg, route oral; conditions: plasma; how it was run: as §2
[10] = Oral bioavailability in Sprague-Dawley rat at 320 mg/kg; type: ADME, organism-based; conditions: in vivo
[11] = molecular target: T1, 5-hydroxytryptamine receptor 1A (Rattus norvegicus) (UniProt P19327); assay: Displacement of [3H]-8-OH-DPAT from rat cerebral cortex 5-HT1A receptor at 1 uM after 30 mins by liquid scintillation counting analysis; type: tissue-based
T1 sequence (whole entry): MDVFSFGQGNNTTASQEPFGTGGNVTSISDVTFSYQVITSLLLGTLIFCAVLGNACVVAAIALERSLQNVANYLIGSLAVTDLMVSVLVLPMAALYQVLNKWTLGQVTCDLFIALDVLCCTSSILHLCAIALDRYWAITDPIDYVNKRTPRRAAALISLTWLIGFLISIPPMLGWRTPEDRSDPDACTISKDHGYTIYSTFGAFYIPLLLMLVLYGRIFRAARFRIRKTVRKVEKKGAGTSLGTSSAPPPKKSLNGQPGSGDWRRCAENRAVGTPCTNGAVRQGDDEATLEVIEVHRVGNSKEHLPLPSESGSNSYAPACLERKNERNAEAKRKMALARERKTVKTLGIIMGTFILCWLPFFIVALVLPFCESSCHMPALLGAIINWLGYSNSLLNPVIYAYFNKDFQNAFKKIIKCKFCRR

[12] = molecular target: Sodium-dependent serotonin transporter (Rattus norvegicus) (UniProt P31652); assay: Displacement of [3H]-paroxetine from rat cerebral cortex serotonin HT transporter at 1 uM after 10 mins by liquid scintillation counting analysis; type: tissue-based
Sequence of Sodium-dependent serotonin transporter (Rattus norvegicus) (P31652 whole entry): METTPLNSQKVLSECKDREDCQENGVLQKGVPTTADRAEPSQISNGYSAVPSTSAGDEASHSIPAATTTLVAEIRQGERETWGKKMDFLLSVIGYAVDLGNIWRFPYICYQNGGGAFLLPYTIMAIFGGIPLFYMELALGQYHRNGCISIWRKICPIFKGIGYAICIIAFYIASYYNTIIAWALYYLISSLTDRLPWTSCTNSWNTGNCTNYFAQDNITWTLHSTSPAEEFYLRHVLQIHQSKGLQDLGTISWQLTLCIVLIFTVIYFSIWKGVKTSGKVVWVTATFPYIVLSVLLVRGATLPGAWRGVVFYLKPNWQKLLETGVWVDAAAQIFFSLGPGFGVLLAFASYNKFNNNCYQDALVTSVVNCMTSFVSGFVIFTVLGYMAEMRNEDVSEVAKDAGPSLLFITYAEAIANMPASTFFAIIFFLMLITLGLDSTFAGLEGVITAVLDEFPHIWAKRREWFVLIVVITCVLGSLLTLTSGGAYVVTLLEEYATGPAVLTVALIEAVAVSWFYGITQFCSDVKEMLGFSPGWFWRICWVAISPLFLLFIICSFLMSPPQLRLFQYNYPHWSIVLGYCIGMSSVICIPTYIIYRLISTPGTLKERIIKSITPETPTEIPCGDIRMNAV

[13] = molecular target: Norepinephrine transporter (Rattus norvegicus) (UniProt Q9WTR4); assay: Displacement of [N-methyl-3H]-nisoxetine from rat hippocampal membrane Noradrenaline transporter at 1 uM after 8 hrs by liquid scintillation counting analysis; type: tissue-based; conditions: Hippocampus
Sequence of Norepinephrine transporter (Rattus norvegicus) (Q9WTR4 as listed by the source): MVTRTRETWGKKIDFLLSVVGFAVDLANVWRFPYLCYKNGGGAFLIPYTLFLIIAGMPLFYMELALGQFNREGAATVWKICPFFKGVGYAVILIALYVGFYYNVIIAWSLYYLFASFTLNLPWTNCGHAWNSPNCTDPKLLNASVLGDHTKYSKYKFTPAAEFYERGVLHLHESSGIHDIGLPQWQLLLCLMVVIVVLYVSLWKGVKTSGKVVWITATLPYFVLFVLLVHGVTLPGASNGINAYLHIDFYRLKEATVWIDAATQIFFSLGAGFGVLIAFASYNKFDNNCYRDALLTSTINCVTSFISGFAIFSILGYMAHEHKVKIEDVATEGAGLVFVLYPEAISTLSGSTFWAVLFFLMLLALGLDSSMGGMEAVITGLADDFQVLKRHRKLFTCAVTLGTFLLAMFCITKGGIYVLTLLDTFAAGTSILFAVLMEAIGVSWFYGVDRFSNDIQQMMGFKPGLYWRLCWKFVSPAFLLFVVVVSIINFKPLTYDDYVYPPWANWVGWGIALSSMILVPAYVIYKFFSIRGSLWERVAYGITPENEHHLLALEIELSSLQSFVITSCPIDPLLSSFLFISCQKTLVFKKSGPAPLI

[14] = molecular target: Histamine H3 receptor (Rattus norvegicus) (UniProt Q9QYN8); assay: Displacement of [3H]-N-alpha-methylhistamine from rat cerebral cortex histamine H3 receptor at 1 uM after 30 mins by liquid scintillation counting analysis; type: tissue-based
Sequence of Histamine H3 receptor (Rattus norvegicus) (Q9QYN8 whole entry): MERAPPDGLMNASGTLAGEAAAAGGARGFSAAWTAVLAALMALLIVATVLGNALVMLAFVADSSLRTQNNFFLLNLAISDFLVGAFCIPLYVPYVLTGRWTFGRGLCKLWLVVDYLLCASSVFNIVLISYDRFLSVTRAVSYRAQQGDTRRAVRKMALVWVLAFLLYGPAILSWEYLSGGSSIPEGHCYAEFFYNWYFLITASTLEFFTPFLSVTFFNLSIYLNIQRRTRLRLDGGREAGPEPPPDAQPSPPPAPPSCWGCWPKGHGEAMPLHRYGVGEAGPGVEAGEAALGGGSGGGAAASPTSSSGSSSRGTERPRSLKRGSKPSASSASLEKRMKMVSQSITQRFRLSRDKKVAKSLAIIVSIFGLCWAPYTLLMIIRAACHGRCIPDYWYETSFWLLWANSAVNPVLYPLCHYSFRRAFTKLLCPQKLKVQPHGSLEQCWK

[15] = molecular target: Adrenergic receptor alpha-1 (Rattus norvegicus) (UniProt P15823+P23944+P43140); assay: Displacement of [3H]-prazosin from rat cerebral cortex adrenergic alpha-1 receptor at 1 uM after 60 mins by liquid scintillation counting analysis; type: tissue-based
[16] = molecular target: Adrenergic receptor alpha-2 (Rattus norvegicus) (UniProt P22086+P19328+P22909); assay: Displacement of [3H]-rauwolscine from rat cerebral cortex adrenergic alpha-2 receptor at 1 uM after 60 mins by liquid scintillation counting analysis; type: tissue-based
[17] = molecular target: Glutamate NMDA receptor (Rattus norvegicus) (UniProt P35439+Q00959+Q00960+Q00961+Q62645+Q8VHN2+Q9R1M7); assay: Displacement of [3H]-glycine from rat hippocampal membrane NMDA receptor at 1 uM after 30 mins by liquid scintillation counting analysis
[18] = molecular target: Mu-type opioid receptor (Homo sapiens) (UniProt P35372); assay: Displacement of [3H]-diprenorphine from human mu-opioid receptor at 1 uM after 150 mins by liquid scintillation counting analysis
Sequence of Mu-type opioid receptor (Homo sapiens) (P35372 whole entry): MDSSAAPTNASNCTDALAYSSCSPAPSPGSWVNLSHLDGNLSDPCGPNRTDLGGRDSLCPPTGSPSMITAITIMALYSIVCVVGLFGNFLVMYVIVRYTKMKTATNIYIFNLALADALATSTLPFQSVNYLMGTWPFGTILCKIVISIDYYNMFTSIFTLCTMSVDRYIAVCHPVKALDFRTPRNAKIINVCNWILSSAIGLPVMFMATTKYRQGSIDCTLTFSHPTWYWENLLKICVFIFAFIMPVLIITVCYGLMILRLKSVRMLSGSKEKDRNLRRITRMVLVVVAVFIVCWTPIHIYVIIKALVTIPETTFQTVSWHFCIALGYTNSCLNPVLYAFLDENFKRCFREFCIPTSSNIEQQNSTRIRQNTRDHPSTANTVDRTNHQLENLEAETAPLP

[19] = molecular target: Cannabinoid receptor 1 (Homo sapiens) (UniProt P21554); assay: Displacement of [3H]-CP-55940 from human CB1 receptor expressed in CHO cells at 1 uM after 90 mins by liquid scintillation counting analysis; type: cell-based
Sequence of Cannabinoid receptor 1 (Homo sapiens) (P21554 whole entry): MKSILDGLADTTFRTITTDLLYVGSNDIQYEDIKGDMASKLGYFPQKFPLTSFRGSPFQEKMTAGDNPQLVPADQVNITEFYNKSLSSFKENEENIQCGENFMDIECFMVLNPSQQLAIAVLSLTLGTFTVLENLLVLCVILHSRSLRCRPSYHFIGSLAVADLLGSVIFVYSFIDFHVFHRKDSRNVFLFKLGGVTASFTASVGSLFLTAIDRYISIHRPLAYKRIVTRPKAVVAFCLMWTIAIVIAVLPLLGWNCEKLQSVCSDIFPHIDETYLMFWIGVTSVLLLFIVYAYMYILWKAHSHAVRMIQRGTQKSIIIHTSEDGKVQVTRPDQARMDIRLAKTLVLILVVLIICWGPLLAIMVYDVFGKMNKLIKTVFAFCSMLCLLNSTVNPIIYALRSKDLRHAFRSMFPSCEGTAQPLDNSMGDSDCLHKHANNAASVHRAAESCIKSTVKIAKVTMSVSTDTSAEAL

[20] = molecular target: Cannabinoid receptor 2 (Homo sapiens) (UniProt P34972); assay: Displacement of [3H]-CP-55940 from human CB2 receptor expressed in HEK cells at 1 uM after 90 mins by liquid scintillation counting analysis; type: cell-based; conditions: HEK293
Sequence of Cannabinoid receptor 2 (Homo sapiens) (P34972 whole entry): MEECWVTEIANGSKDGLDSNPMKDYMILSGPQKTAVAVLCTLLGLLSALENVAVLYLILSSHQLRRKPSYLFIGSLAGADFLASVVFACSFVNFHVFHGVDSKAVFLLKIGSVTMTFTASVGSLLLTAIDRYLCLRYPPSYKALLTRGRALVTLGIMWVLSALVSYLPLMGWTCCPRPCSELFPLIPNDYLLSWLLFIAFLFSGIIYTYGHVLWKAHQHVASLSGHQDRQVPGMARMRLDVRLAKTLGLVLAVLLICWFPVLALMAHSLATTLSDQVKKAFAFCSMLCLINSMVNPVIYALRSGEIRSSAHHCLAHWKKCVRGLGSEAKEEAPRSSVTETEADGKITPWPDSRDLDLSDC

[21] = molecular target: Sodium channel protein type 9 subunit alpha (Homo sapiens) (UniProt Q15858); assay: Inhibition of from human Nav 1.7 channel expressed in HEK293 cells at 1 uM after 5 mins by electrophysiological analysis; type: cell-based
Sequence of Sodium channel protein type 9 subunit alpha (Homo sapiens) (Q15858 whole entry, looked up): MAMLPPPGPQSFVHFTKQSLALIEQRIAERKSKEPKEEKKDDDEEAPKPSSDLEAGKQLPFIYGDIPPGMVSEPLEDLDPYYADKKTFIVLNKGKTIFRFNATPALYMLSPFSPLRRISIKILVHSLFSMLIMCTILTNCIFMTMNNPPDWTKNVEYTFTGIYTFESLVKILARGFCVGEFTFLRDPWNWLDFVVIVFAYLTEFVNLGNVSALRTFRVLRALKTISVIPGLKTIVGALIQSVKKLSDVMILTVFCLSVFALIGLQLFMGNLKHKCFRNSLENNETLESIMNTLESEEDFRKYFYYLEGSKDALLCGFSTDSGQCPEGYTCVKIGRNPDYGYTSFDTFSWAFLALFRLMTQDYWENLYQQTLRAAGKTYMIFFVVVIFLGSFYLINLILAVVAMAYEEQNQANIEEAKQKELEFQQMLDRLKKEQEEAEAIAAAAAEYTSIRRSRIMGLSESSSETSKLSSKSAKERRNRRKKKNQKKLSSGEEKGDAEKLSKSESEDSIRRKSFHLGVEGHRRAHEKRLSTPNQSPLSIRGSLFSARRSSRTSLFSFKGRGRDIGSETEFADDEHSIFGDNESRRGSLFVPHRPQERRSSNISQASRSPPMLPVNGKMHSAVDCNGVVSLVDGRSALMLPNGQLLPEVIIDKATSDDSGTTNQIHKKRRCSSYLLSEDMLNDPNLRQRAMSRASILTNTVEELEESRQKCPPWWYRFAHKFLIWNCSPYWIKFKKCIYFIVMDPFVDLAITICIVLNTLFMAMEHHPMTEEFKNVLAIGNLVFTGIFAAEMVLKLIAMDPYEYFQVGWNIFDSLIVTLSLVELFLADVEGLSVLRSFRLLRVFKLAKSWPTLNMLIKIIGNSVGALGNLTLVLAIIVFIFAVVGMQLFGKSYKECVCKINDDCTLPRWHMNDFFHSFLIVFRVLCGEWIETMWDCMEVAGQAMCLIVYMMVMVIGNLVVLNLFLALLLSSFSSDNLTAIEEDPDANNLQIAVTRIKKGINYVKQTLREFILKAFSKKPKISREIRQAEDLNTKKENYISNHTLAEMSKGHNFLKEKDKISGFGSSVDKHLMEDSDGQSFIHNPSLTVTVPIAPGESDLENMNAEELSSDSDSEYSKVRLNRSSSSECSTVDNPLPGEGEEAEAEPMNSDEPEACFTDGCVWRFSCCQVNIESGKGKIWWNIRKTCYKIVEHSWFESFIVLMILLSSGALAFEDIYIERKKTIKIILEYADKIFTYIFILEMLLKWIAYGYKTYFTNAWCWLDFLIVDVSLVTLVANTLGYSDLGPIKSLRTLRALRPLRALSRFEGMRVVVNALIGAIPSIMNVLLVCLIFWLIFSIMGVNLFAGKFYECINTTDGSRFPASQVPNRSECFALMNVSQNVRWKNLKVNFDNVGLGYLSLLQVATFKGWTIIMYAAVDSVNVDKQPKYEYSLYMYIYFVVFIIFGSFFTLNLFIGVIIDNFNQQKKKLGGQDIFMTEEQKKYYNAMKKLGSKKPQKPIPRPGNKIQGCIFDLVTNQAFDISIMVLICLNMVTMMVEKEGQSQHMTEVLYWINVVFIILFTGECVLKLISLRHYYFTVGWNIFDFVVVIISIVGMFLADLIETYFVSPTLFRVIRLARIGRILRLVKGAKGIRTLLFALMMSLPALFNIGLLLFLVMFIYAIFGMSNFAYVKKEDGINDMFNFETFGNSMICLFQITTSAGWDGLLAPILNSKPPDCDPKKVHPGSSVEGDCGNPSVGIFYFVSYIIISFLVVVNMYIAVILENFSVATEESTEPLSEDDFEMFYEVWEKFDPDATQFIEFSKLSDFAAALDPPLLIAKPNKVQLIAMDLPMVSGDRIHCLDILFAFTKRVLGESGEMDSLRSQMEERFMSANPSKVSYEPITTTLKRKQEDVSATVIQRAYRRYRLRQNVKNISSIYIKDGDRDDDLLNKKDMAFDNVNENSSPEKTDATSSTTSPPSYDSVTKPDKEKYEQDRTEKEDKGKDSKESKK

[22] = Half life in Sprague-Dawley rat at 16 mg/kg, iv by HPLC/MS/MS analysis; conditions: in vivo
[23] = AUC (0 to 24 hrs) in Sprague-Dawley rat at 16 mg/kg, iv by HPLC/MS/MS analysis; conditions: plasma

Cc1nc(-c2ccc(Cl)cc2)nc(OCCCN2CCCCC2)c1Cl
Ki [1]: 1420 nM
Time (Mus musculus [2]): 12.65 s
Time (Mus musculus [3]): 37.41 s
Activity (Mus musculus [4]): Dose-dependent effect
ED50 (Mus musculus [4]): 42.1 mg/kg
inhibition (Rattus norvegicus [5]): Dose-dependent effect
ED50 (Rattus norvegicus [5]; 360 h): 47.2 mg/kg
Activity (Mus musculus [6]): Non-toxic
Cmax (Rattus norvegicus [7]): 7260 ng/mL
Cmax (Rattus norvegicus [8]): 17400 ng/mL
AUC(0-t) at 24 h [9]: 54700 ng·h/mL
bioavailability [10]: 75.1%
inhibition [11]: < 50%
inhibition [12]: < 50%
inhibition [13]: < 50%
inhibition [14]: < 50%
inhibition [15]: < 50%
inhibition [16]: < 50%
inhibition [17]: < 50%
inhibition [18]: < 50%
inhibition [19]: < 50%
inhibition [20]: < 50%
inhibition [21]: < 50%
half-life [22]: 10.6 h
AUC(0-t) at 24 h [23]: 3300 ng·h/mL
